From ChEMBL document CHEMBL3396946, “Design, synthesis and pharmacological evaluation of N-[4-(4-(alkyl/aryl/heteroaryl)-piperazin-1-yl)-phenyl]-carbamic acid ethyl ester derivatives as novel anticonvulsant agents” (Bioorg Med Chem Lett, 2015)
The source made the active and inactive calls. No cut-off for these calls is given here.

system: Mus musculus; assay: (§1) Reduction in MDA level in brain of Swiss albino mouse model of pentylenetetrazole-induced kindling related chronic epilepsy at 5 to 30 mg/kg, ip administered daily for 5 weeks followed by injection of 30 mg/kg, ip PTZ on every alternate day till full kindling development by spectrophotometry; assay type: functional, organism-based; settings: not given
How it was run: (§2)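 PTZ-kindled mice (30 mg/kg i.p. on alternate days for 5 weeks) receive i.p. treatment (5, 10, 20, 30 mg/kg) for 35 days. At the end, mice are killed under ether and brains stored at -20 °C for up to 10 h. Readouts are GSH (µg/g wet tissue), MDA (nmol/µg protein), GSH-Px (U/g protein) and NO (µmol/g protein). n = 8 per group (PTZ group n = 6); mean ± SEM, ANOVA with Tukey's test.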

Structure (SMILES) | Activity
CCOC(=O)Nc1ccc(N2CCN(c3ccc(C(C)=O)cc3)CC2)cc1 | Active

system: not listed separately; assay: Neurological toxicity in intraperitoneally dosed Swiss albino mouse assessed as motor impairment after 0.5 hrs by rotarod test; assay type: organism-based; settings: in vivo, ip, read-out: MTD50

Structure (SMILES) | TD50 at 0.5 h
NC(=O)N1c2ccccc2C=Cc2ccccc21 [CARBAMAZEPINE] | 100 mg/kg
CCOC(=O)Nc1ccc(N2CCN(C(=O)c3ccccc3)CC2)cc1 | 300 mg/kg
CCOC(=O)Nc1ccc(N2CCN(c3ccc(C)cc3)CC2)cc1 | 100 mg/kg
CCOC(=O)Nc1ccc(N2CCN(c3ccncc3)CC2)cc1 | 300 mg/kg
CCOC(=O)Nc1ccc(N2CCN(c3ccccn3)CC2)cc1 | 100 mg/kg

system: Mus musculus; assay: Anticonvulsant activity in Swiss albino mouse assessed as reduction in electrical stimulus-induced seizures at 300 mg/kg, ip after 4 hrs by maximal electroshock seizure test; assay type: functional, organism-based; design: dose 300 mg/kg; settings: not given
How it was run: (§3)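 Adult male Swiss albino mice; test agents given i.p. at 30, 100 and 300 mg/kg, with animals examined 0.5 h and 4.0 h after injection. Value is the minimal dose protecting half or more of the mice; a dash means no activity at 300 mg/kg.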

Structure (SMILES) | Activity
CCOC(=O)Nc1ccc(N2CCN(c3ccc(F)cc3)CC2)cc1 | inactive
CCOC(=O)Nc1ccc(N2CCN(C)CC2)cc1 | inactive
CCC1(C)CC(=O)NC1=O (stereo unspecified) [ETHOSUXIMIDE] | inactive
CCOC(=O)Nc1ccc(N2CCN(c3ccc(OC)cc3)CC2)cc1 | inactive
CCOC(=O)Nc1ccc(N2CCN(CC)CC2)cc1 | inactive

system: Mus musculus; assay: Anticonvulsant activity in Swiss albino mouse assessed as reduction in clonic seizures at 300 mg/kg, ip after 0.5 hrs by subcutaneous pentylenetetrazole seizure test; assay type: functional, organism-based; design: dose 300 mg/kg; settings: not given; how it was run: as §3

Structure (SMILES) | Activity
CCOC(=O)Nc1ccc(N2CCN(c3ccc(F)cc3)CC2)cc1 | inactive
CCOC(=O)Nc1ccc(N2CCN(C)CC2)cc1 | inactive
CCOC(=O)Nc1ccc(N2CCN(C(=O)c3ccccc3)CC2)cc1 | inactive
CCOC(=O)Nc1ccc(N2CCN(c3ccc(OC)cc3)CC2)cc1 | inactive
CCOC(=O)Nc1ccc(N2CCN(CC)CC2)cc1 | inactive
CCOC(=O)Nc1ccc(N2CCN(c3ccncc3)CC2)cc1 | inactive
CCOC(=O)Nc1ccc(N2CCN(c3ccccn3)CC2)cc1 | inactive

system: Mus musculus; assay: as §1, with “in nitric oxide” for “in MDA”, “at 10” for “at 5”, “by Griess reagent based assay” for “by spectrophotometry”; assay type: functional, organism-based; settings: not given; how it was run: as §2

Structure (SMILES) | Activity
CCOC(=O)Nc1ccc(N2CCN(c3ccc(C(C)=O)cc3)CC2)cc1 | Active

system: Mus musculus; assay: (§4) Increase in GSH-Px level in brain of Swiss albino mouse model of pentylenetetrazole-induced kindling related chronic epilepsy at 5 to 30 mg/kg, ip administered daily for 5 weeks followed by injection of 30 mg/kg, ip PTZ on every alternate day till full kindling development; assay type: functional, organism-based; settings: not given; how it was run: as §2

Structure (SMILES) | Activity
CCOC(=O)Nc1ccc(N2CCN(c3ccc(C(C)=O)cc3)CC2)cc1 | Active

system: Mus musculus; assay: Anticonvulsant activity in intraperitoneally dosed Swiss albino mouse assessed as reduction in electrical stimulus-induced seizures after 0.5 hrs by maximal electroshock seizure test; assay type: functional; settings: not given; how it was run: as §3

Structure (SMILES) | MED50
NC(=O)N1c2ccccc2C=Cc2ccccc21 [CARBAMAZEPINE] | 30 mg/kg
CCOC(=O)Nc1ccc(N2CCN(c3ccc(C(C)=O)cc3)CC2)cc1 | 30 mg/kg
CCOC(=O)Nc1ccc(N2CCN(c3ccc(OC)cc3)CC2)cc1 | 100 mg/kg
CCOC(=O)Nc1ccc(N2CCN(c3ccc(C)cc3)CC2)cc1 | 30 mg/kg
CCOC(=O)Nc1ccc(N2CCN(c3ccncc3)CC2)cc1 | 100 mg/kg
CCOC(=O)Nc1ccc(N2CCN(c3ccccn3)CC2)cc1 | 100 mg/kg

system: Mus musculus; assay: as §1, with “nitric oxide” for “MDA”, “5” for “5 to 30”, “Griess reagent based assay” for “spectrophotometry”; assay type: functional, organism-based; settings: not given; how it was run: as §2

Structure (SMILES) | Activity
CCOC(=O)Nc1ccc(N2CCN(c3ccc(C(C)=O)cc3)CC2)cc1 | inactive

system: Mus musculus; assay: as §4, with “GSH” for “GSH-Px”, “development by Ellman's reagent based assay” for “development”; assay type: functional, organism-based; settings: not given; how it was run: as §2

Structure (SMILES) | Activity
CCOC(=O)Nc1ccc(N2CCN(c3ccc(C(C)=O)cc3)CC2)cc1 | Active

system: Mus musculus; assay: Anticonvulsant activity in Swiss albino mouse assessed as reduction in electrical stimulus-induced seizures at 300 mg/kg, ip after 0.5 hrs by maximal electroshock seizure test; assay type: functional, organism-based; design: dose 300 mg/kg; settings: not given; how it was run: as §3

Structure (SMILES) | Activity
CCOC(=O)Nc1ccc(N2CCN(c3ccc(F)cc3)CC2)cc1 | inactive
CCOC(=O)Nc1ccc(N2CCN(C)CC2)cc1 | inactive
CCOC(=O)Nc1ccc(N2CCN(C(=O)c3ccccc3)CC2)cc1 | inactive
CCC1(C)CC(=O)NC1=O (stereo unspecified) [ETHOSUXIMIDE] | inactive
CCOC(=O)Nc1ccc(N2CCN(CC)CC2)cc1 | inactive

system: Mus musculus; assay: Toxicity in Swiss albino mouse assessed as induction of myoclonic jerks at 100 mg/kg, ip after 0.5 hrs during subcutaneous pentylenetetrazole seizure test; assay type: organism-based; design: dose 100 mg/kg; settings: not given

Structure (SMILES) | Activity
CCOC(=O)Nc1ccc(N2CCN(c3ccc(C)cc3)CC2)cc1 | Toxic

system: Mus musculus; assay: (§5) Anticonvulsant activity in Swiss albino mouse model of pentylenetetrazole-induced kindling related chronic epilepsy assessed as reduction in seizure severity score by at 5 mg/kg, ip administered daily for 5 weeks followed by injection of 30 mg/kg, ip PTZ on every alternate day till full kindling development; assay type: functional, organism-based; settings: not given
How it was run: (§6)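 Adult male Swiss albino mice are randomised into seven groups (n = 8; n = 9 for PTZ-only). Treatment is i.p. for 35 days. PTZ is given at 30 mg/kg i.p. on alternate days for 5 weeks. Control mice receive saline; phenobarbital 30 mg/kg i.p. is the reference. Seizure score is rated visually each week. Data are mean ± SEM, ANOVA with Tukey's test.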

Structure (SMILES) | Activity
CCOC(=O)Nc1ccc(N2CCN(c3ccc(C(C)=O)cc3)CC2)cc1 | Active

system: Mus musculus; assay: Neurological toxicity in Swiss albino mouse assessed as motor impairment at 300 mg/kg, ip after 0.5 hrs by rotarod test; assay type: organism-based; design: dose 300 mg/kg, route intraperitoneal; settings: in vivo
How it was run: (§7)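 Adult male Swiss albino mice dosed i.p. at 30, 100 and 300 mg/kg, examined at 0.5 h and 4.0 h. Neurotoxicity is scored as failure to hold onto the rotating rod, with three successive trials. Value is the minimal dose active in half or more of the mice.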

Structure (SMILES) | Activity
CCOC(=O)Nc1ccc(N2CCN(c3ccc(F)cc3)CC2)cc1 | Non-toxic
CCOC(=O)Nc1ccc(N2CCN(c3ccc(C(C)=O)cc3)CC2)cc1 | Non-toxic
CCOC(=O)Nc1ccc(N2CCN(C)CC2)cc1 | Non-toxic
CCC1(C)CC(=O)NC1=O (stereo unspecified) [ETHOSUXIMIDE] | Non-toxic
CCOC(=O)Nc1ccc(N2CCN(c3ccc(OC)cc3)CC2)cc1 | Non-toxic
CCOC(=O)Nc1ccc(N2CCN(CC)CC2)cc1 | Non-toxic

system: Mus musculus; assay: Anticonvulsant activity in intraperitoneally dosed Swiss albino mouse assessed as reduction in clonic seizures after 0.5 hrs by subcutaneous pentylenetetrazole seizure test; assay type: functional; settings: not given; how it was run: as §3

Structure (SMILES) | MED50
NC(=O)N1c2ccccc2C=Cc2ccccc21 [CARBAMAZEPINE] | 100 mg/kg
CCOC(=O)Nc1ccc(N2CCN(c3ccc(C(C)=O)cc3)CC2)cc1 | 100 mg/kg
CCC1(C)CC(=O)NC1=O (stereo unspecified) [ETHOSUXIMIDE] | 100 mg/kg
CCOC(=O)Nc1ccc(N2CCN(c3ccc(C)cc3)CC2)cc1 | 100 mg/kg

system: Mus musculus; assay: Toxicity in Swiss albino mouse assessed as induction of death following tonic extension at 300 mg/kg, ip after 4 hrs during maximal electroshock seizure test; assay type: organism-based; design: dose 300 mg/kg, route intraperitoneal; settings: in vivo

Structure (SMILES) | Activity
CCOC(=O)Nc1ccc(N2CCN(c3ccncc3)CC2)cc1 | Toxic

system: not listed separately; assay: Neurological toxicity in intraperitoneally dosed Swiss albino mouse assessed as motor impairment after 4 hrs by rotarod test; assay type: organism-based; settings: in vivo, ip, read-out: MTD50

Structure (SMILES) | TD50 at 4 h
NC(=O)N1c2ccccc2C=Cc2ccccc21 [CARBAMAZEPINE] | 300 mg/kg
CCOC(=O)Nc1ccc(N2CCN(C(=O)c3ccccc3)CC2)cc1 | 300 mg/kg
CCOC(=O)Nc1ccc(N2CCN(c3ccc(C)cc3)CC2)cc1 | 100 mg/kg
CCOC(=O)Nc1ccc(N2CCN(c3ccncc3)CC2)cc1 | 100 mg/kg
CCOC(=O)Nc1ccc(N2CCN(c3ccccn3)CC2)cc1 | 100 mg/kg

system: Mus musculus; assay: Anticonvulsant activity in intraperitoneally dosed Swiss albino mouse assessed as reduction in electrical stimulus-induced seizures after 4 hrs by maximal electroshock seizure test; assay type: functional; settings: not given; how it was run: as §3

Structure (SMILES) | MED50
CCOC(=O)Nc1ccc(N2CCN(c3ccc(F)cc3)CC2)cc1 | 300 mg/kg
NC(=O)N1c2ccccc2C=Cc2ccccc21 [CARBAMAZEPINE] | 100 mg/kg
CCOC(=O)Nc1ccc(N2CCN(c3ccc(C(C)=O)cc3)CC2)cc1 | 100 mg/kg
CCOC(=O)Nc1ccc(N2CCN(C(=O)c3ccccc3)CC2)cc1 | 100 mg/kg
CCOC(=O)Nc1ccc(N2CCN(c3ccc(C)cc3)CC2)cc1 | 100 mg/kg
CCOC(=O)Nc1ccc(N2CCN(c3ccncc3)CC2)cc1 | 300 mg/kg
CCOC(=O)Nc1ccc(N2CCN(c3ccccn3)CC2)cc1 | 100 mg/kg

system: Mus musculus; assay: Neurological toxicity in Swiss albino mouse assessed as motor impairment at 300 mg/kg, ip after 4 hrs by rotarod test; assay type: organism-based; design: dose 300 mg/kg, route intraperitoneal; settings: in vivo; how it was run: as §7

Structure (SMILES) | Activity
CCOC(=O)Nc1ccc(N2CCN(c3ccc(F)cc3)CC2)cc1 | Non-toxic
CCOC(=O)Nc1ccc(N2CCN(c3ccc(C(C)=O)cc3)CC2)cc1 | Non-toxic
CCOC(=O)Nc1ccc(N2CCN(C)CC2)cc1 | Non-toxic
CCC1(C)CC(=O)NC1=O (stereo unspecified) [ETHOSUXIMIDE] | Non-toxic
CCOC(=O)Nc1ccc(N2CCN(c3ccc(OC)cc3)CC2)cc1 | Non-toxic
CCOC(=O)Nc1ccc(N2CCN(CC)CC2)cc1 | Non-toxic

system: Mus musculus; assay: as §5, with “at 10 to 30” for “at 5”; assay type: functional, organism-based; settings: not given; how it was run: as §6

Structure (SMILES) | Activity
CCOC(=O)Nc1ccc(N2CCN(c3ccc(C(C)=O)cc3)CC2)cc1 | Active

system: Mus musculus; assay: Anticonvulsant activity in intraperitoneally dosed Swiss albino mouse assessed as reduction in clonic seizures after 4 hrs by subcutaneous pentylenetetrazole seizure test; assay type: functional; settings: not given; how it was run: as §3

Structure (SMILES) | MED50
NC(=O)N1c2ccccc2C=Cc2ccccc21 [CARBAMAZEPINE] | 300 mg/kg
CCOC(=O)Nc1ccc(N2CCN(c3ccc(C(C)=O)cc3)CC2)cc1 | 100 mg/kg
CCOC(=O)Nc1ccc(N2CCN(C(=O)c3ccccc3)CC2)cc1 | 300 mg/kg
CCC1(C)CC(=O)NC1=O (stereo unspecified) [ETHOSUXIMIDE] | 300 mg/kg
CCOC(=O)Nc1ccc(N2CCN(c3ccc(OC)cc3)CC2)cc1 | 100 mg/kg

system: Mus musculus; assay: Anticonvulsant activity in Swiss albino mouse assessed as reduction in clonic seizures at 300 mg/kg, ip after 4 hrs by subcutaneous pentylenetetrazole seizure test; assay type: functional, organism-based; design: dose 300 mg/kg; settings: not given; how it was run: as §3

Structure (SMILES) | Activity
CCOC(=O)Nc1ccc(N2CCN(c3ccc(F)cc3)CC2)cc1 | inactive
CCOC(=O)Nc1ccc(N2CCN(C)CC2)cc1 | inactive
CCOC(=O)Nc1ccc(N2CCN(CC)CC2)cc1 | inactive
CCOC(=O)Nc1ccc(N2CCN(c3ccc(C)cc3)CC2)cc1 | inactive
CCOC(=O)Nc1ccc(N2CCN(c3ccncc3)CC2)cc1 | inactive
CCOC(=O)Nc1ccc(N2CCN(c3ccccn3)CC2)cc1 | inactive
